Screens as filed in PubChem BioAssay.
Wee1 degr inh: Wee1 degradation inhibitors, primary screen, cell-based, HeLa, Wee1K328M-luciferase, luminescence; reporter increase, % at 5 µM; AID 1321, 2008; 220,000 compounds, 1.2% hits; HeLa Luc-Wee1K328M stability; 100% = proteasome inhibitor MG132 effect;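 active = activation above the mean of all tested compounds plus 3 SD, set per screening run, cut at about 8.8% in these data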;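 also: cells exposed to compound for 20 h before luminescence read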
Target sequence (P30291 whole entry K328M): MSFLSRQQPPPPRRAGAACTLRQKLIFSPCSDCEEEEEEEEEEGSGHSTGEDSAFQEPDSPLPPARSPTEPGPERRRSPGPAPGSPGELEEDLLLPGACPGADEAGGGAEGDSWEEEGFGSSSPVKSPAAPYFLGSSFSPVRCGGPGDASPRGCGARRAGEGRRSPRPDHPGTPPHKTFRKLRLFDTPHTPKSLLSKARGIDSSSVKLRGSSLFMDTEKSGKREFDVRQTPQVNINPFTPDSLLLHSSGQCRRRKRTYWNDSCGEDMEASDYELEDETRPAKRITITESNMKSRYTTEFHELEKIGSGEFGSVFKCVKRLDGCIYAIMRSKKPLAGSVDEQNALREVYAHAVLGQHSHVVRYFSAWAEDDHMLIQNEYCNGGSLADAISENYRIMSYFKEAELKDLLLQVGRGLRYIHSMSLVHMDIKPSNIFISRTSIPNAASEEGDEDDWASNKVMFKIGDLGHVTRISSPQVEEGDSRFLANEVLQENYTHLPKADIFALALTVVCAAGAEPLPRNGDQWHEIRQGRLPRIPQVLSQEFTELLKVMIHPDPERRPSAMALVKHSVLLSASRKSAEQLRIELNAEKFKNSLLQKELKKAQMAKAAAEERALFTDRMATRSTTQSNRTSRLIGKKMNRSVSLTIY
NPY-Y2 antag: NPY-Y2 receptor antagonists, primary screen, cell-based; 140,000 compounds, 0.99% hits; inhibition, % at 2.7 µM; Neuropeptide Y receptor type 2 (Homo sapiens), P49146; NPY-Y2 expressing cells, antagonist mode; in the data active = inhibition above about 17%
NPY-Y2 PAM-ag: NPY-Y2 potentiators or agonists, primary screen, cell-based | activation, % at 3.6 µM | 220,000 compounds, 0.45% hits | cells expressing NPY-Y2, potentiator/agonist read-out; in the data active = activation above about 27%;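 also: cells stimulated with NPY near EC25 plus isoproterenol at EC100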
Hsp70 activator: Hsp70 transcriptional activators, primary screen, cell-based, HeLa, Hsp70 promoter luciferase, luminescence, 10 µM; HeLa Hsp70 promoter luciferase reporter; scaled: vehicle 0, proteasome-inhibitor control 100%; activation, % at 10 µM; 200,000 compounds, 0.04% hits;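 active = activation above the mean across all tested compounds plus 3 SD, cutoff set per campaign, cut at about 5.5% in these data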
NPY Y1 blocker: NPY-Y1 receptor antagonists, primary screen, cell-based | Neuropeptide Y receptor type 1 (Homo sapiens), P25929 | inhibition, % at 3.6 µM | HEK293-CNG Y1 cells, membrane potential fluorescence; NPY at EC95, then isoproterenol | 200,000 compounds, 1% hits | AID 1040, 2008;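 active = inhibition above the campaign mean inhibition of all tested compounds plus 3 SD, cut at about 20% in these data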
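Test system – HEK293 Y1/CNG channel cell line · Also added – NPY agonist 25 nM, then isoproterenol 1 µM plus Ro 20-1724 25 µM · Compound dosing – one concentration, 3.6 µM, in 0.4% DMSO · Schedule – compound incubation 1 h at room temperature, readout 45 min post-stimulation · Technique – fluorescence, membrane potential probe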
NPY-Y1 PAM-ag: NPY-Y1 receptor potentiators or agonists, primary screen, cell-based | Neuropeptide Y receptor type 1 (Homo sapiens), P25929 | NPY-Y1 expressing cells, potentiator/agonist activation | activation, % at 3.6 µM | 220,000 compounds, 0.37% hits | AID 1304, 2008; in the data active = activation above about 33%, passing the limit was not always enough;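 also: cells stimulated with NPY at EC10 then isoproterenol at EC100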
NPY-Y2 confirm: NPY-Y2 potentiators or agonists, confirmation, cell-based | cell-based NPY-Y2 potentiator/agonist assay | 450 compounds, 20% hits | AID 1539, 2009 | shares compounds with NPY-Y2 PAM-ag | activation, % at 3.6 µM; in the data active = activation above about 33%
NPY-Y1 counter: NPY-Y1 potentiators or agonists, counter-screen for NPY-Y2 potentiator project, cell-based, fluorescence; shares compounds with NPY-Y2 PAM-ag; Y1 HEK293-CNG cells, membrane potential fluorescence; activation, % at 3.6 µM; 450 compounds, 20% hits; AID 1651, 2009; in the data active = activation above about 45%;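 also: cells stimulated with submaximal NPY then isoproterenol with phosphodiesterase inhibitor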
NPY-Y1 ag 2: NPY-Y1 direct agonists, selectivity assay for NPY-Y2 potentiator project, cell-based, fluorescence | AID 1702, 2009 | HEK293 Y1-CNGC, membrane potential fluorescence, agonism | 450 compounds, 37% hits | shares compounds with NPY-Y2 PAM-ag | activation, % at 3.6 µM;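 active = activation above the mean of DMSO-only control wells plus 3 SD, cut at about 18% in these data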;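 also: cells stimulated with 1 µM isoproterenol plus the PDE inhibitor Ro 20-1724; Y1 agonists lower the membrane potential dye signal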
CNGC inh: CNGC cAMP sensor activity inhibitors, counter-screen for NPY-Y2 potentiator project, cell-based, HEK293-CNG parental, membrane potential fluorescence; shares compounds with NPY-Y2 PAM-ag; isoproterenol cAMP; inhibition, % at 3.6 µM; 450 compounds, 32% hits; AID 1703, 2009;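 active = inhibition above the control-well mean plus 3 SD of those wells, cut at about 22% in these data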
NPY-Y2 ag 2: NPY-Y2 direct agonists, counter-screen for NPY-Y2 potentiator project, cell-based, fluorescence. shares compounds with NPY-Y2 PAM-ag. HEK293 Y2/CNGC cells, membrane potential fluorescence, agonist mode. activation, % at 3.6 µM. 450 compounds, 56% hits;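 active = activation above the mean of solvent-only control wells plus 3 SD, cut at about 10% in these data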;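 also: cells stimulated by isoproterenol with no NPY added so direct agonism is tested; agonism lowers probe fluorescence through less cAMP and CNG channel opening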
Hits are given with their value; n = inactive; x = not tested or not shown. An excerpt weighted towards active compounds, which were near 3% of everything screened.

SMILES	Wee1 degr inh	NPY-Y2 antag	NPY-Y2 PAM-ag	Hsp70 activator	NPY Y1 blocker	NPY-Y1 PAM-ag	NPY-Y2 confirm	NPY-Y1 counter	NPY-Y1 ag 2	CNGC inh	NPY-Y2 ag 2
CCc1n[nH]c(=S)n1/N=C/c1ccc2c(c1)OCO2	n	n	n	n	n	n	x	x	x	x	x
COc1cc(/C=C(\C#N)C(=O)c2c[nH]c3ccccc23)cc(OC)c1O	n	x	n	n	n	n	x	x	x	x	x
C/C(=N/NC(=O)c1cccs1)c1cccs1	n	x	n	x	x	n	x	x	x	x	x
Cc1ccc(S(=O)(=O)Nc2ccc(NC(=O)c3c(F)c(F)c(F)c(F)c3F)cc2)cc1	n	x	34.9	n	n	n	n	n	26.5	27.7	23.7
CCC(C)(C)NC(=O)C(c1cccnc1)N(C(=O)c1csnn1)c1ccccc1 (stereo not given)	n	x	n	n	n	n	x	x	x	x	x
CC(=O)C(=Nc1ccc(Cl)cc1Cl)NNc1cccc(Cl)c1	n	n	33.3	n	n	n	n	n	n	n	27.6
Cc1ccc2nc(N(CCN(C)C)C(=O)/C=C/c3cccs3)sc2c1	n	n	52.0	n	n	n	91.0	107.1	88.8	85.7	97.4
COc1ccc(CCNC(=O)C2CCN(C(=O)c3ccc([N+](=O)[O-])cc3)CC2)cc1	n	x	n	n	n	n	x	x	x	x	x
Cc1oc(S(=O)(=O)N2CCCCC2)cc1NC(=O)Nc1ccc(F)cc1	n	x	n	x	x	n	x	x	x	x	x
NC1=NC(=Nc2cccc(S(N)(=O)=O)c2)c2ccccc21	n	x	n	x	x	n	x	x	x	x	x
O=C(CN1N=C(c2ccccc2)CCC1=O)NCc1ccccc1	n	x	n	n	n	n	x	x	x	x	x
CC1(C)C(=O)OC(/C=C\c2ccccc2)C(C)(C)C1=O (stereo not given)	n	x	33.0	n	n	n	n	n	n	n	n
CCC(=O)c1ccc(OCC(=O)OCC(=O)Nc2sccc2C(N)=O)cc1	n	x	n	n	n	n	x	x	x	x	x
COCCNC(=O)c1c[nH]c2ccc(S(=O)(=O)N3CCc4ccccc43)cc2c1=O	n	x	n	n	n	n	x	x	x	x	x
NC(=O)c1c(-c2ccc(Cl)cc2Cl)csc1NC(=O)Cc1ccccc1	n	n	32.0	n	n	n	n	n	n	n	n
CN(C(=O)COc1ncnc2sccc12)c1ccccc1	n	x	n	n	n	n	x	x	x	x	x
CC(=O)c1c(C)[nH]c(C(=O)OCCCCN2C(=O)c3ccccc3C2=O)c1C	n	n	39.4	n	n	n	n	n	n	n	22.2
CC1(C)Cc2c(C#N)c(NCCN3CCOCC3)nc(-c3ccco3)c2CO1	n	n	n	n	n	n	x	x	x	x	x
Cc1cccc2sc(NC(=O)C3CCN(S(=O)(=O)c4cc([N+](=O)[O-])ccc4Cl)CC3)nc12	n	n	40.4	n	n	n	n	n	23.7	n	41.4
O=C1Nc2ccccc2N=C(c2ccccc2)c2ccccc21	n	x	40.6	x	x	n	n	n	n	n	n
Cc1nc2ccc(S(=O)(=O)NC(C(=O)Nc3nc4ccc(Cl)cc4s3)C(C)C)cc2s1 (stereo not given)	n	n	30.3	n	n	n	n	n	n	n	n
COCCN1CCC(CNCc2cn(-c3cc(C)ccc3C)nc2-c2ccccc2)C1 (stereo not given)	n	x	n	n	n	n	x	x	x	x	x
COCCCNC(=O)c1c[nH]c2ccc(S(=O)(=O)N3CCc4ccccc43)cc2c1=O	n	x	32.7	n	n	n	n	n	n	n	12.7
COc1ccc(Cn2cnc3c(NS(C)(=O)=O)c(C)c(C)cc32)cc1	n	n	34.6	n	n	n	n	n	n	n	20.9
COc1ccc(OC)c(C(=O)Cn2nnc(-c3ccc(N4CCOCC4)cc3)n2)c1	n	x	n	x	x	n	x	x	x	x	x
SMILES	Wee1 degr inh	NPY-Y2 antag	NPY-Y2 PAM-ag	Hsp70 activator	NPY Y1 blocker	NPY-Y1 PAM-ag	NPY-Y2 confirm	NPY-Y1 counter	NPY-Y1 ag 2	CNGC inh	NPY-Y2 ag 2
COc1ccc(N=c2cc(-c3ccc(OC)cc3)oc3ccccc23)cc1	n	n	29.6	n	n	n	51.8	73.5	61.1	52.7	54.4
CCOC(=O)c1c(C)n(-c2ccc(C)cc2)c2c(CC(C)=O)c(Br)c(OC)c(O)c12	n	n	n	n	n	n	x	x	x	x	x
CCOc1ccc(C(=O)Nc2ncccc2Cl)cc1	n	x	n	n	n	n	x	x	x	x	x
Cc1ccc(NC2=Nc3ccccc3CS2)cc1	n	n	36.5	n	n	n	n	n	n	n	n
COc1ccc(CNC(=O)C(=O)NCCCn2ccnc2)cc1	n	x	n	n	n	n	x	x	x	x	x
Cc1ccc(C(=O)N2CC3(C)CN(C(=O)c4ccc(C)cc4)CC(C)(C2)C3=O)cc1	n	n	30.1	n	n	n	n	n	n	n	n
NC(=O)c1ccc2nc(NC(=O)c3ccc(N)cc3)sc2c1	n	x	30.8	n	n	n	n	n	17.6	n	18.2
COCCNC(=O)CCCn1c(=O)c2cc(OC)c(OC)cc2n(CC(=O)Nc2ccc(F)cc2)c1=O	n	x	n	n	n	n	x	x	x	x	x
CCN(CC)CC(O)Cn1c2ccccc2c2ccccc21 (stereo not given)	n	n	38.0	n	n	n	37.5	n	28.9	n	40.6
CN(C)CCN(C(=O)/C=C/c1cccs1)c1nc2c(F)cc(F)cc2s1	n	n	45.7	n	n	n	94.5	116.8	103.8	90.9	105.1
COc1cc2c(cc1OC)CN(C(=O)CC1CC3CCC1C3)CC2 (stereo not given)	n	n	n	n	n	n	x	x	x	x	x
CCCCCn1c2c(c(=N)c3ccccc31)CCC2	n	x	n	x	x	n	x	x	x	x	x
Cc1noc(C)c1C(=O)OCC(=O)C12CC3CC(CC(C3)C1)C2	n	x	n	n	n	n	x	x	x	x	x
